This is a sample that favours compounds with a hit; in the whole collection about 4% have one here.
Yeast lifespan up = extends the lifespan of yeast. AID 775. inhibition of the nicotinamide effect, % at 10 µM. actives 0.68% (n = 130,000). S. cerevisiae growth with nicotinamide, OD615; deaD strain in restrictive glucose medium;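 active = inhibition above a set limit, placed 3 SD over the median of all compounds, cut at about 26% in these data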
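System: Modified budding yeast, DeaD strain | Buffer or medium: Restrictive glucose medium | Also added: 1.5 mM nicotinamide | Doses: 10 µM single point, 0.25% DMSO | Schedule: 48 h compound exposure at 30 °C, humidified | Detection: Absorbance at 615 nm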
Measles CPE = protection of cells from measles virus; Measles virus-infected cells, CPE protection, absorbance; protection (pct of control), % at 4 µM; actives 1.5% (n = 140,000); in the data active = protection mostly above about 24%, no sharp cut-off; inactive = mostly below about 26%
Yeast growth inh = reduces growth of yeast BB579 in restrictive medium; S. cerevisiae BB579 growth, OD615, 48 h; inhibition, % at 10 µM; actives 0.51% (n = 140,000);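 active = inhibition above a set limit, 3 SD over the mean compound inhibition, cut at about 44% in these data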
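Assay system – yeast BB579 (DeaD) · Dosing – single compound dose of 10 µM, 0.25% DMSO final · Detection – OD615 turbidity measurement · Buffer or medium – CSMM-D restrictive synthetic medium containing dextrose (glucose) · Benchmarks – positive control amphotericin B 10 µg/mL · Incubation – 48 h exposure, 30 °C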
RAM network inh = yeast RAM network inhibition; actives 1.8% (n = 190,000); inhibition, % at 50 µM; S. cerevisiae dse1pr::URA3 reporter, 5-FOA growth OD615, 2 d; analog-sensitive cbk1-as2 kinase mutant strain; AID 868;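 active = inhibition above a set limit, 3 SD over mean compound inhibition, cut at about 8.4% in these data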;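 also: inhibition rescues growth on 5-FOA so higher OD means more RAM inhibition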
MDM2 E3 inh = Mdm2 E3 ligase (human) inhibition; actives 0.11% (n = 210,000); cell-based MDM2 ubiquitination luciferase reporter, 2 h; 0 = plate control, 100 = twice control, blank-subtracted; signal enhancement, % at 5 µM;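 active = signal enhancement of 30% or more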;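 also: luminescence tracks abundance of the self-degrading MDM2-luciferase fusion protein; higher signal means inhibition of MDM2 E3 ligase activity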
Target sequence (Q00987 whole entry, looked up, the tested form may be a part): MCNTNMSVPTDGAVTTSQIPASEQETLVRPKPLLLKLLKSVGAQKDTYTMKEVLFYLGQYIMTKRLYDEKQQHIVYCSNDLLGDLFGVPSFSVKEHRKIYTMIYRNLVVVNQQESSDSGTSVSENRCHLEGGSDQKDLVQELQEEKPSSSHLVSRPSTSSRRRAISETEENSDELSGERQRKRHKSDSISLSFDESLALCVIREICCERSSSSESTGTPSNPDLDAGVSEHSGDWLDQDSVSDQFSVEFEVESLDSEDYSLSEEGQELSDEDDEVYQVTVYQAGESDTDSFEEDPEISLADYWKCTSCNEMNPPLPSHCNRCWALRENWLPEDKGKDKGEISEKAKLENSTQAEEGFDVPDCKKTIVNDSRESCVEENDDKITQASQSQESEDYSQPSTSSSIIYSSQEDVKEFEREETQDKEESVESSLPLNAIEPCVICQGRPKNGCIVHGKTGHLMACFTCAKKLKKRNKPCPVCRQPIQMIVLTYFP
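System: stable MDM2–luciferase fusion reporter cells / Input: 2000 cells seeded into each well / Schedule: 4 h settle plus 2 h compound, 37 °C / Compound: single-point 5 µM / Buffer or medium: cells held in DMEM / Benchmarks: control and blank well means / Evaluation: percent signal gain over controls, blank-subtracted / Measured by: luciferase luminescence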
Insulin prom inh = TRM-6 insulin promoter activity inhibition; TRM-6 cells, insulin promoter-eGFP reporter, imaging; reporter expression induced with tamoxifen; inhibition, % at 2 µM; actives 0.9% (n = 130,000); AID 1273;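 active = inhibition above the mean plus 3 SD, with well images judged a real hit on visual review, cut at about 60% in these data, passing the limit was not always enough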
Large screens that a line does not name were inactive.

COc1ccc(CC(=O)OCc2cc3ccccc3[nH]c2=O)cc1	none (no result: Insulin prom inh)
CCOC(=O)c1c(NC(=O)CSc2nc3ccccc3o2)sc(C(C)=O)c1C	RAM network inh 9.2
Cc1ccc(NN2C(=O)C=C(c3ccc(Cl)cc3)C2=O)cc1	Yeast growth inh 47
O=C(/C=C/Sc1ccccc1)c1ccc(Cl)cc1	Yeast lifespan up 27.9
Cc1cc([N+](=O)[O-])ccc1NC(=O)CN1C2CCC1CC(NC(=O)NC13CC4CC(CC(C4)C1)C3)C2 (stereo not given)	none (no result: Yeast lifespan up, Measles CPE, Yeast growth inh, Insulin prom inh)
CC(C)c1ccc(NC(=S)NNC(=O)c2cccs2)cc1	none (no result: Yeast lifespan up, Measles CPE, Yeast growth inh)
Cc1ccc(NC(=O)c2ccccc2NS(=O)(=O)c2ccc(Cl)s2)cc1S(=O)(=O)N1CCOCC1	none
COC(=O)CSc1cc([N+](=O)[O-])cc2c1c(C1OCCO1)nn2-c1ccccc1	none
COc1ccc2[nH]c3c(=O)n(N)c(C)nc3c2c1	Insulin prom inh 80.7
CCn1cc(C(=O)NC(C)C23CC4CC(CC(C4)C2)C3)cn1 (stereo not given)	none
Cc1ccc(NC(=O)C(OC(=O)c2ccc(O)cc2)c2ccccc2)cc1Cl (stereo not given)	RAM network inh 8.5
COc1cc(NS(=O)(=O)c2ccc(NC(=O)/C=C/c3ccc([N+](=O)[O-])cc3)cc2)ncn1	none (no result: Yeast lifespan up, Measles CPE, Yeast growth inh)
CCN(CC)S(=O)(=O)c1cc(NC(=O)COC(=O)CCC(=O)c2ccc(F)cc2)ccc1C	RAM network inh 9.5
Cc1ccc(S(=O)(=O)N2CCCC2C(=O)OCc2ccco2)cc1 (stereo not given)	none
COc1ccc(OC)c(-c2cc(C(=O)N3CCCc4ccccc43)no2)c1	RAM network inh 9.3
COc1ccc(C2(NC(C)=O)CCN(C(=O)c3ccco3)CC2)cc1	none (no result: Insulin prom inh)
Cc1ccc(C(=O)N2CCN(c3cc(=O)[nH]nc3-c3ccccc3)CC2)cc1	Measles CPE 37.9
Cc1ccc(NC(=O)CSc2nn(-c3ccc(Cl)cc3)c(=S)s2)cc1S(=O)(=O)N(C)C	RAM network inh 11.2
CCCCOc1ccc(-c2nc(-c3cccnc3)no2)cc1	none
CCCCS(=O)(=O)NC1=NCN(C2CCN(Cc3ccccc3)CC2)CN1	none (no result: Yeast lifespan up, Measles CPE, Yeast growth inh, RAM network inh, MDM2 E3 inh)
CCN(CC)C(=O)CSc1nc(-c2cccs2)cc(-c2cccs2)c1C#N	RAM network inh 8.4 (no result: Yeast lifespan up, MDM2 E3 inh)
CC1Cc2nc(SCC(=O)Nc3ccc(F)cc3F)n(C)c(=O)c2S1 (stereo not given)	Measles CPE 41.2 (no result: Yeast lifespan up)
CCOC(=O)c1c(NC(=O)CSc2nnc(-c3ccccc3)o2)sc(C(C)=O)c1C	none (no result: MDM2 E3 inh)
CS(=O)(=O)N(Cc1ccccc1Cl)c1ccc(C(=O)NCc2ccccn2)cc1	none
CCN(c1ccc(NC(=O)COC(=O)CCc2cc(OC)c(OC)c(OC)c2)cc1)C(C)C	none (no result: Yeast lifespan up, Measles CPE, Yeast growth inh)
Cc1cc(C)c2c(n1)sc1c(N3CCOCC3)ncnc12	none (no result: Yeast lifespan up, Measles CPE, Yeast growth inh, RAM network inh, MDM2 E3 inh)
CCOC(=O)CNc1nc(C(C)(C)C)nc2c1nnn2Cc1ccccc1Cl	RAM network inh 10.4
COC(=O)c1ccc(C2Nc3ccc(/C(C)=N/NC(=O)C(OC)c4ccccc4)cc3C3C=CCC32)cc1 (stereo not given)	none (no result: Insulin prom inh)
Cc1ccc(-n2ncc3c(=O)[nH]c(SCC(=O)N4CCN(c5ccccc5)CC4)nc32)cc1	none (no result: Yeast lifespan up, MDM2 E3 inh)
Cc1ccc2c(c1)c1c(n2C)C(C(N)=O)CCC1 (stereo not given)	none
COc1cc(NS(=O)(=O)c2ccc(NC(=O)/C=C/c3cccc([N+](=O)[O-])c3)cc2)ncn1	RAM network inh 8.9 (no result: Yeast lifespan up, Measles CPE, Yeast growth inh)
CCCn1nc2cc(C(=O)NCc3ccc(C)cc3)ccc2c1OCC	Measles CPE 84.0 (no result: Insulin prom inh)
CC(=O)C(Sc1nn(C)c(=S)s1)C(=O)Nc1ccccc1 (stereo not given)	none (no result: Insulin prom inh)
O=C1C=C(c2ccccc2)C(=O)N1Nc1ccccc1	Yeast growth inh 44
CSc1ccc(S(=O)(=O)NCc2ccc(Cl)cc2Cl)cc1	Yeast lifespan up 87.6
CCN(CC)S(=O)(=O)c1ccc(C(=O)NCCSc2c[nH]c3ccccc23)cc1	RAM network inh 8.7 (no result: MDM2 E3 inh)
CSc1nnc(-c2ccccc2)o1	none
Cc1cccc(NC(=O)c2cc([N+](=O)[O-])ccc2N2CCCCC2)n1	none (no result: Yeast lifespan up, Measles CPE, Yeast growth inh, Insulin prom inh)
N#Cc1nc(COc2ccccc2)oc1N1CCC(Cc2ccccc2)CC1	RAM network inh 11
CN1CCC(=NNC(=O)C(=O)NC2CCCC2)CC1	Measles CPE 56.0
CC(C)C(c1nnnn1Cc1ccc(F)cc1)N1CCN(Cc2ccc3c(c2)OCO3)CC1 (stereo not given)	none
Clc1ccc2c(NCc3ccco3)ncnc2c1	Insulin prom inh 78.6
